# Legend:
# full-length DnaG = molecular target: T1, full-length DnaG (Bacillus subtilis, UniProt P05096); type: biochemical
# T1 sequence (P05096 1-603): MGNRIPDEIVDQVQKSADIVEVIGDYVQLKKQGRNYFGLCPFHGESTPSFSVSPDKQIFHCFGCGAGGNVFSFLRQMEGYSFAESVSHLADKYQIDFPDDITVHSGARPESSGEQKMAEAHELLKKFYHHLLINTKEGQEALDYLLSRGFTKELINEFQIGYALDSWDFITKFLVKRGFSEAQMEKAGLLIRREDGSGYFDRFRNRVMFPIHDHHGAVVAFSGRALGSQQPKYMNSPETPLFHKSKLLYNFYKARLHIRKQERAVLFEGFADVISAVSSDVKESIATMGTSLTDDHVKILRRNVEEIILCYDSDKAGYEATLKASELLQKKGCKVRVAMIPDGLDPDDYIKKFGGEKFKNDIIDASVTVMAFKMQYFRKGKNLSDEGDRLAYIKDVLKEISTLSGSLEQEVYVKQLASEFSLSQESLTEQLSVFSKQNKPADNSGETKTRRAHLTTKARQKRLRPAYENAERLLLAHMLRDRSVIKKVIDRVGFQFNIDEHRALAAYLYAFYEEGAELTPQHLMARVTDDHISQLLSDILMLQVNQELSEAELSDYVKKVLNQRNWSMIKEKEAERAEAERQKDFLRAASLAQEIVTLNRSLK
# Procedure, shortened: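 Full-length His-tagged DnaG, Ni-affinity purified, at 100 nM was added last to 500 nM ssDNA template with 0.4 mM ATP, CTP, UTP and GTP at 0, 12.5, 25, 50, 100, 200 or 400 μM, preincubated ± inhibitor. Buffer: 50 mM Tris pH 7.5 with Mg2+, Mn2+, Ca2+ and 10 mM DTT. Incubated 37°C, 30 min; heteroduplex dye fluorescence read at four time points. V0 per enzyme; Ki fitted to competitive/uncompetitive/noncompetitive/mixed models; n≥3.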
# DnaG(ZBD+RPD) = DnaG(ZBD+RPD) (Bacillus subtilis, UniProt P05096); type: biochemical
# Procedure, shortened: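 His-tagged DnaGΔ440-603 (ZBD+RPD), expressed in BL21(DE3) cells and Ni-affinity purified, used at 200 nM. Template (500 nM ssDNA) and NTPs (0.4 mM ATP, CTP, UTP; GTP 0–400 μM) briefly preincubated ± inhibitor before enzyme. Buffer: 50 mM Tris pH 7.5, 10 mM Mg acetate, 5 mM MnCl2, 5 mM CaCl2. Ran at 37°C. Dye read at 5, 10, 20 and 30 min (ex 485/em 528 nm). V0 was normalised to enzyme, and Ki came from inhibition-model fits; n≥3.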
Ki (full-length DnaG),Ki (DnaG(ZBD+RPD)),Structure (SMILES)
777 ± 110 µM,–,Nc1nc2c(ncn2[C@@H]2O[C@H](COP(=O)(O)OP(=O)(O)O)[C@@H](OP(=O)(O)OP(=O)(O)O)[C@H]2O)c(=O)[nH]1 [ppGpp]
163 ± 37 µM,115 ± 17.8 µM,Nc1nc2c(ncn2[C@@H]2O[C@H](COP(=O)(O)OP(=O)(O)OP(=O)(O)O)[C@@H](OP(=O)(O)OP(=O)(O)O)[C@H]2O)c(=O)[nH]1 [pppGpp]

# Reference: paper PMC8453095 (Journal of molecular biology, 2021)
